# According to ChEMBL document CHEMBL3808334, “Synthesis and in vitro evaluation of novel triazine analogues as anticancer agents and their interaction studies with bovine serum albumin” (Eur J Med Chem, 2016):
# Tests used:
# Format in all cases: functional
# [1] = Growth inhibition of human SNB75 cells incubated for 48 hrs by sulforhodamine B assay; conditions: SNB-75, 48 h
# In short: (§1)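 Cells were plated at 5,000–40,000 per well according to doubling time and preincubated 24 h at 37 °C in 5% CO2; time-zero plates were then TCA-fixed. Five concentrations (10-fold or ½-log dilutions, DMSO stock) were incubated 48 h. Cells were TCA-fixed, stained with 0.4% SRB and read at 515 nm. GI50 was taken where [(Ti−Tz)/(C−Tz)]×100 = 50.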
# [2] = tested on: U-251; assay: Growth inhibition of human U251 cells assessed as cell growth at 10^-6 M incubated for 48 hrs by sulforhodamine B assay; conditions: U-251, 48 h, read-out: Activity
# [3] = Growth inhibition of human SF268 cells assessed as cell growth at 10^-7 M incubated for 48 hrs by sulforhodamine B assay; conditions: SF-268, 48 h, read-out: Activity
# [4] = tested on: Malme-3M; assay: Growth inhibition of human MALME-3M cells assessed as cell growth at 10 uM incubated for 48 hrs by sulforhodamine B assay; conditions: read-out: Activity
# [5] = tested on: SN12C; assay: Growth inhibition of human SN12C cells assessed as cell growth at 10^-7 M incubated for 48 hrs by sulforhodamine B assay; conditions: read-out: Activity
# [6] = Growth inhibition of human SF268 cells incubated for 48 hrs by sulforhodamine B assay; conditions: SF-268, 48 h; in short: as §1
# [7] = Growth inhibition of human SF539 cells assessed as cell growth at 10^-7 M incubated for 48 hrs by sulforhodamine B assay; conditions: SF-539, 48 h, read-out: Activity
# [8] = tested on: A498; assay: Growth inhibition of human A498 cells assessed as cell growth at 10^-5 M incubated for 48 hrs by sulforhodamine B assay; conditions: A498, 48 h, read-out: Activity
# In short: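 Five-dose assay: five concentrations from 10-fold or ½-log serial dilutions. Cells are plated at 5,000–40,000 per well according to doubling time, grown 24 h, then exposed 48 h at 37 °C, 5% CO₂. Fixed with cold 50% TCA (final addition) for 60 min at 4 °C and stained with 0.4% SRB in 1% acetic acid. Bound dye is solubilized in 10 mM Tris base and read at 515 nm. GI₅₀ is where [(Ti−Tz)/(C−Tz)]×100 = 50, with a time-zero plate as Tz.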
# [9] = Growth inhibition of human BT549 cells assessed as cell growth at 10 uM incubated for 48 hrs by sulforhodamine B assay; conditions: BT-549, 48 h, read-out: Activity
# In short: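 One-dose screen at 10 µM final. Cells are plated at 5,000–40,000 per well according to doubling time and preincubated 24 h at 37 °C, 5% CO₂. Compound (DMSO stock diluted in medium with 50 µg/ml gentamicin) is then added for 48 h. Growth percent is read by sulforhodamine B staining, absorbance at 515 nm.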
# [10] = Growth inhibition of human OVCAR8 cells assessed as cell growth at 10^-4 M incubated for 48 hrs by sulforhodamine B assay; conditions: OVCAR-8, 48 h, read-out: Activity
# [11] = Growth inhibition of human RPMI8226 cells incubated for 48 hrs by sulforhodamine B assay; conditions: RPMI-8226, 48 h; in short: as §1
# [12] = Growth inhibition of human HCT116 cells assessed as cell growth at 10 uM incubated for 48 hrs by sulforhodamine B assay; conditions: HCT-116, 48 h, read-out: Activity
# In short: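 Primary screen at one dose (10 µM) across 60 human cancer cell lines. Readout was growth percent relative to untreated control and time-zero.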
# [13] = Growth inhibition of human RXF393 cells assessed as cell growth at 10 uM incubated for 48 hrs by sulforhodamine B assay; conditions: RXF 393, 48 h, read-out: Activity
# [14] = tested on: HT-29; assay: Growth inhibition of human HT-29 cells assessed as cell growth at 10 uM incubated for 48 hrs by sulforhodamine B assay; conditions: HT-29, 48 h, read-out: Activity
# [15] = tested on: NCI/ADR-RES; assay: Growth inhibition of human NCI/ADR-RES cells assessed as cell growth at 10^-7 M incubated for 48 hrs by sulforhodamine B assay; conditions: read-out: Activity
# [16] = tested on: HT-29; assay: Growth inhibition of human HT-29 cells assessed as cell growth at 10^-7 M incubated for 48 hrs by sulforhodamine B assay; conditions: HT-29, 48 h, read-out: Activity
# [17] = tested on: NCI-H460; assay: Growth inhibition of human NCI-H460 cells assessed as cell growth at 10^-4 M incubated for 48 hrs by sulforhodamine B assay; conditions: NCI-H460, 48 h, read-out: Activity
# [18] = tested on: MCF7; assay: Growth inhibition of human MCF7 cells incubated for 48 hrs by sulforhodamine B assay; conditions: MCF7, 48 h; in short: as §1
# [19] = Growth inhibition of human SNB19 cells assessed as cell growth at 10^-5 M incubated for 48 hrs by sulforhodamine B assay; conditions: SNB-19, 48 h, read-out: Activity
# [20] = Growth inhibition of human HCT116 cells assessed as cell growth at 10^-4 M incubated for 48 hrs by sulforhodamine B assay; conditions: HCT-116, 48 h, read-out: Activity
# In short: (§2)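 Cells seeded at 5,000–40,000/well according to doubling time and preincubated 24 h at 37 °C, 5% CO2. Time-zero plates were TCA-fixed. DMSO concentrate was diluted in medium with 50 µg/ml gentamicin to give five concentrations (10-fold or ½ log steps), then exposed 48 h. Cells were TCA-fixed, stained with 0.4% SRB and read at 515 nm. Percent growth was taken against time-zero and control; GI50, TGI and LC50 derived.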
# [21] = tested on: EKVX; assay: Growth inhibition of human EKVX cells assessed as cell growth at 10^-6 M incubated for 48 hrs by sulforhodamine B assay; conditions: read-out: Activity; in short: as §2
# [22] = Growth inhibition of human MOLT4 cells assessed as cell growth at 10^-8 M incubated for 48 hrs by sulforhodamine B assay; conditions: MOLT-4, 48 h, read-out: Activity
# [23] = Growth inhibition of human HL-60(TB) cells assessed as cell growth at 10^-4 M incubated for 48 hrs by sulforhodamine B assay; conditions: HL-60, 48 h, read-out: Activity
# In short: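 Cells plated at 5,000–40,000/well according to doubling time and preincubated 24 h at 37 °C, 5% CO₂, with time-zero plates TCA-fixed. Drugs were kept as DMSO concentrates at 400× the top concentration and diluted in medium with 50 µg/ml gentamicin. Five 10-fold or ½-log dilutions were run for 48 h, followed by SRB staining and A515. Percent growth = (Ti−Tz)/(C−Tz)×100, or (Ti−Tz)/Tz×100 when Ti<Tz.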
# [24] = read-out: LC50 (the source's name)
# [25] = read-out: pLC50 (the source's name) (converted)
smiles,measurement,setting,value
Fc1ccc(-c2nc(Nc3ccc(-c4nc5ccccc5[nH]4)cc3)nc(N3CCOCC3)n2)cc1,GI50,[1]; read-out: GI50,1.8 µM
same,CC50,[1]; [24],> 100 µM
same,TGI,[1]; read-out: TGI,10.5 µM
same,GI50,[1]; read-out: pGI50 (converted),1.82 µM
same,CC50,[1]; [25],> 100 µM
same,TGI,[1]; read-out: pTGI (converted),10.5 µM
same,growth at 1 µM,[2],70%
same,growth at 0.1 µM,[3],96%
same,growth at 10 µM,[4],-65.7%
same,growth at 0.1 µM,[5],90%
same,GI50,[6]; read-out: GI50,2.82 µM
same,CC50,[6]; [24],> 100 µM
same,TGI,[6]; read-out: TGI,26.5 µM
same,GI50,[6]; read-out: pGI50 (converted),2.82 µM
same,CC50,[6]; [25],> 100 µM
same,TGI,[6]; read-out: pTGI (converted),26.3 µM
same,growth at 0.1 µM,[7],92%
same,growth at 10 µM,[8],-60%
same,growth at 10 µM,[9],5.16%
same,growth at 100 µM,[10],-44%
same,GI50,[11]; read-out: GI50,1.93 µM
same,CC50,[11]; [24],> 100 µM
same,TGI,[11]; read-out: TGI,6.54 µM
same,GI50,[11]; read-out: pGI50 (converted),1.95 µM
same,CC50,[11]; [25],> 100 µM
same,TGI,[11]; read-out: pTGI (converted),6.61 µM
same,growth at 10 µM,[12],4.8%
same,growth at 10 µM,[13],-67.5%
same,growth at 10 µM,[14],-23.1%
same,growth at 0.1 µM,[15],95%
same,growth at 0.1 µM,[16],96%
same,growth at 100 µM,[17],-39%
same,GI50,[18]; read-out: GI50,2.59 µM
same,CC50,[18]; [24],> 100 µM
same,TGI,[18]; read-out: TGI,> 100 µM
same,GI50,[18]; read-out: pGI50 (converted),2.57 µM
same,CC50,[18]; [25],> 100 µM
same,TGI,[18]; read-out: pTGI (converted),> 100 µM
same,growth at 10 µM,[19],15%
same,growth at 100 µM,[20],-78%
same,growth at 1 µM,[21],83%
same,growth at 0.01 µM,[22],98%
same,growth at 100 µM,[23],-20%
Clc1ccc(-c2nc(Nc3ccc(-c4nc5ccccc5[nH]4)cc3)nc(N3CCOCC3)n2)cc1,GI50,[1]; read-out: GI50,1.75 µM
same,TGI,[1]; read-out: TGI,3.25 µM
same,GI50,[1]; read-out: pGI50 (converted),1.74 µM
same,TGI,[1]; read-out: pTGI (converted),3.24 µM
same,growth at 1 µM,[2],-56%
same,growth at 0.1 µM,[3],96%
same,growth at 10 µM,[4],-73.4%
same,growth at 0.1 µM,[5],92%
same,GI50,[6]; read-out: GI50,0.311 µM
same,TGI,[6]; read-out: TGI,1.08 µM
same,GI50,[6]; read-out: pGI50 (converted),0.309 µM
same,TGI,[6]; read-out: pTGI (converted),1.07 µM
same,growth at 0.1 µM,[7],98%
same,growth at 10 µM,[8],-83%
same,growth at 10 µM,[9],-73.6%
same,growth at 100 µM,[10],-79%
same,GI50,[11]; read-out: GI50,0.257 µM
same,TGI,[11]; read-out: TGI,0.682 µM
same,GI50,[11]; read-out: pGI50 (converted),0.257 µM
same,TGI,[11]; read-out: pTGI (converted),0.676 µM
same,growth at 10 µM,[12],-85.5%
same,growth at 10 µM,[13],-91.1%
same,growth at 10 µM,[14],-78.6%
same,growth at 0.1 µM,[15],101%
same,growth at 0.1 µM,[16],99%
same,growth at 100 µM,[17],-33%
same,GI50,[18]; read-out: GI50,0.194 µM
same,TGI,[18]; read-out: TGI,0.49 µM
same,GI50,[18]; read-out: pGI50 (converted),0.195 µM
same,TGI,[18]; read-out: pTGI (converted),0.49 µM
same,growth at 10 µM,[19],-70%
same,growth at 100 µM,[20],-34%
same,growth at 1 µM,[21],58%
same,growth at 0.01 µM,[22],98%
same,growth at 100 µM,[23],-45%
c1ccc2[nH]c(-c3ccc(Nc4nc(N5CCCCC5)nc(N5CCOCC5)n4)cc3)nc2c1,GI50,[1]; read-out: GI50,2.1 µM
same,CC50,[1]; [24],> 100 µM
same,TGI,[1]; read-out: TGI,16.9 µM
same,GI50,[1]; read-out: pGI50 (converted),2.09 µM
same,CC50,[1]; [25],> 100 µM
same,TGI,[1]; read-out: pTGI (converted),17 µM
same,growth at 1 µM,[2],76%
same,growth at 0.1 µM,[3],98%
same,growth at 10 µM,[4],-50.2%
same,growth at 0.1 µM,[5],94%
same,GI50,[6]; read-out: GI50,3.21 µM
same,CC50,[6]; [24],> 100 µM
same,TGI,[6]; read-out: TGI,20.1 µM
same,GI50,[6]; read-out: pGI50 (converted),3.24 µM
same,CC50,[6]; [25],> 100 µM
same,TGI,[6]; read-out: pTGI (converted),20 µM
same,growth at 0.1 µM,[7],96%
same,growth at 10 µM,[8],-51%
same,growth at 10 µM,[9],23.1%
same,growth at 100 µM,[10],-49%
same,GI50,[11]; read-out: GI50,2.23 µM
same,CC50,[11]; [24],> 100 µM
same,TGI,[11]; read-out: TGI,6.58 µM
same,GI50,[11]; read-out: pGI50 (converted),2.24 µM
same,CC50,[11]; [25],> 100 µM
same,TGI,[11]; read-out: pTGI (converted),6.61 µM
same,growth at 10 µM,[12],9.65%
same,growth at 10 µM,[13],-56.1%
same,growth at 10 µM,[14],-28.1%
same,growth at 0.1 µM,[15],98%
same,growth at 0.1 µM,[16],105%
same,growth at 100 µM,[17],-45%
same,GI50,[18]; read-out: GI50,2.4 µM
same,CC50,[18]; [24],> 100 µM
same,TGI,[18]; read-out: TGI,7.9 µM
same,GI50,[18]; read-out: pGI50 (converted),2.4 µM
same,CC50,[18]; [25],> 100 µM
same,TGI,[18]; read-out: pTGI (converted),7.94 µM
same,growth at 10 µM,[19],13%
same,growth at 100 µM,[20],-75%
same,growth at 1 µM,[21],84%
same,growth at 0.01 µM,[22],99%
same,growth at 100 µM,[23],-22%
